Reference: the RNAGym collection of RNA variant scans (doi:10.1038/s41586-018-0170-7)

B1: tRNA (parent)
chain: GUUCCGUUGGCGUAAUGGUAACGCGUCUCCCUCCUAAGGAGAAGACUGCGGGUUCGAGUCCCGUACGGAACG

Variants of: B1
Experiment: yeast fitness, log relative to wild type (ln ratio); higher = fitter; tRNA-Arg(CCU), competitive growth, 37 C, 1 M NaCl
Procedure, shortened: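 A combinatorial tRNA-Arg(CCU) variant library was carried on a HIS3 centromeric plasmid in BY4742 lacking the chromosomal gene, from two independent transformations. Pools grew 4 generations in SC-HIS at 30 °C, then ~6.5 generations (~26.5 h) in SC-HIS 1M NaCl at 37 °C, with three outputs per input. Variants were counted by 125 bp paired-end Illumina sequencing. Fitness is ln of each genotype's generations (OD-scaled log2 output/input frequency, inverse-variance weighted across replicates) over the wild-type's.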

Variant | yeast fitness (ln)
G1A C46U C66A A70U C71U | -0.171
G6U A43C C46U C66U A70G | -0.205
U2G G6A C46U A70G | -0.0796
G6A C46U A69G | -0.469
U2C G6U C27U C46U C66A A70G C71U | -0.0247
G1A C27U A43C C66A A69G A70U C71U | -0.431
G6A C66A C71U | -0.0747
G1A G6A C66U A69G A70U C71U | -0.266
U2G G6U C46U A69G A70G C71U | -0.217
G1A U2G G6A C27U A43C A70G | -0.381
G1A U2C C66U C71U | -0.189
G6U C27U A43C C46U C66U C71U | -0.355
G1A U2G A43C C46U C66A A69G A70G C71U | -0.24
G1A U2G C27U A69G A70G C71U | -0.241
G1A U2G G6U C66U A70U C71U | -0.351
U2G G6A C27U C46U A69G A70G | -0.174
G1A U2G C46U C66U | -0.0764
G1A U2G A70U | -0.124
G1A U2C A43C C46U A70G | -0.00269
G1A U2C C27U A43C C46U C66U A70U | -0.0712
G1A U2G G6U A43C C46U C66A A70U C71U | -0.0885
G6A C27U C46U A70U C71U | -0.218
G1A U2G C46U A69G A70G | -0.163
U2C C27U A43C C46U A70G C71U | -0.00986

Variant | yeast fitness (ln)
C27U A43C C66A A69G A70G | -0.181
U2G G6A C27U A43C C66U A70U | -0.0534
G1A U2G G6A C27U A43C C66A A69G A70G C71U | -0.351
U2G C46U A69G A70G | -0.131
G1A U2G C27U C46U A69G A70G C71U | -0.292
G1A U2G G6U C27U A43C A70U C71U | -0.415
U2G G6A A43C C71U | -0.195
U2C G6A C46U | -0.0163
U2C G6U C27U A43C A69G A70G | -0.242
U2C G6U C27U A43C A69G A70U | -0.271
G6U C27U C46U C66A A69G A70U C71U | -0.328
G1A U2C C27U C46U C66A C71U | -0.12
U2G A43C C46U C66A A70U | -0.0637
G6A A43C C46U C66A A70G C71U | -0.286
G1A U2G C46U C66A A69G A70U | -0.0906
U2G G6A A43C C46U C66U A70G C71U | -0.149
G1A C46U C66A A70G C71U | -0.11
G1A U2G C27U | -0.0429
G6U C27U C66A C71U | -0.109
G1A U2C G6U C27U A43C C46U A70U C71U | -0.177
G6U C27U A43C A69G A70U C71U | -0.462
G1A G6U C27U A70U | -0.232
U2G G6A C27U C46U C66U A70G | -0.364
C27U C46U C66A A70U | -0.0577

Variant | yeast fitness (ln)
C27U A69G A70G | -0.0809
U2G G6A C27U A43C C66U A70U C71U | -0.339
G1A U2G A43C C46U C66U A69G A70U | -0.181
U2C G6U C27U C46U A69G A70U C71U | -0.334
G6A C27U A43C C46U A69G A70G | -0.237
U2C G6U C27U A43C C46U C66A | 0.00284
U2G C27U A69G | -0.0592
G1A C27U C71U | -0.0389
U2C G6A A43C C66U A69G A70U C71U | -0.366
U2C C27U A43C A69G A70G | -0.0551
G6U C27U C66U A69G | -0.276
U2G G6A C27U C46U C66A A69G A70G C71U | -0.251
U2C G6A C46U C66A A70G C71U | -0.142
U2G G6A A43C C46U A70G C71U | -0.209
G1A C27U A43C C46U C66U A70G | -0.226
G1A U2G C27U A43C C66A A70G C71U | -0.317
U2C G6A C27U A43C C46U C66U A70U | -0.0567
G6A C46U A70G | -0.226
G1A U2C G6U C27U C46U C71U | -0.0687
G1A U2G A43C A70G C71U | -0.207
G1A U2C G6A C46U A70G | -0.179
G1A G6U C46U C66U A69G A70G C71U | -0.216
C46U C66A A70G | -0.0456
G1A U2G G6U C27U A43C C66U A70G C71U | -0.346

Variant | yeast fitness (ln)
C27U C46U C66A A69G A70G | -0.124
G6U C27U C46U C66A A70U | -0.084
G6A C66A A69G A70G C71U | -0.163
U2C G6A C27U C46U C66A A70U C71U | -0.172
G1A U2G G6U A43C A69G A70G C71U | -0.439
G6U A43C C46U C66A A70U | -0.113
G1A U2G C27U C46U C66A A69G A70U C71U | -0.476
G1A U2G G6A C27U C46U C66A A70U C71U | -0.249
G1A U2G G6A A43C A70G | -0.304
U2G G6U C27U C46U C66A A69G A70G | -0.214
G1A U2G G6U A43C C46U A69G A70U | -0.354
U2C G6U C27U A43C A70G C71U | -0.324
G1A U2G G6U C46U C66U C71U | -0.257
G1A U2G C27U C66U A70G C71U | -0.321
G1A C66A A70U | -0.0714
G1A U2G G6U A43C C66A A69G A70U C71U | -0.351
G6U A43C A69G | -0.328
G1A U2C G6U A69G A70U C71U | -0.277
U2C G6U C46U A69G A70U C71U | -0.216
G1A C27U A43C C66U A69G A70U | -0.325
G1A U2C C46U A70U | -0.0782
U2C G6U A43C C66A A69G A70U | -0.338
G6U A43C C46U C66U | -0.258
U2C G6A C27U | -0.0332

Variant | yeast fitness (ln)
U2C C27U A43C C46U C66A A69G C71U | -0.41
G1A C27U A69G A70U C71U | -0.421
G6U C46U A69G A70U | -0.204
C27U C66U C71U | -0.173
C27U C46U C66U A70U C71U | -0.197
G6A C46U C66A A69G A70G C71U | -0.185
G1A U2C G6U C46U A70G | -0.239
U2C A43C C46U A69G A70G | -0.0147
G1A G6U C46U C66A A70G C71U | -0.0299
G1A G6A A70U | -0.0929
G1A U2C G6A C27U C46U C66U A70U | -0.0971
U2G A43C C46U A70G | -0.0614
G1A G6A C27U C46U A70G C71U | -0.366
G1A U2C G6U C27U A43C C46U C66A A70G | -0.15
G1A A43C C66A A69G A70U C71U | -0.257
G6U A43C C46U A70U C71U | -0.225
G1A U2C C27U A43C A70G | -0.0774
G6U C27U C66A A69G A70U C71U | -0.378
G1A G6U C46U C66A A69G A70U | -0.106
U2G G6A C27U A69G C71U | -0.268
G1A U2C C27U A43C C46U C71U | -0.178
A43C C46U C66U A69G | -0.172
G6U C27U C46U C66U | -0.209
G6U C27U C46U C66A | -0.00348

Variant | yeast fitness (ln)
G1A U2C G6A A43C A70U | -0.113
U2C G6A C27U A43C C46U C66A A70U | -0.0497
A43C C46U C66U A70G | -0.0608
U2G A43C | -0.0825
U2G G6U C27U C46U C71U | -0.199
G1A U2C G6A A43C C46U C66U A70G | -0.0356
U2C G6A A43C C46U A69G C71U | -0.0945
G6U C27U C46U C66A A70G C71U | -0.434
G1A U2C C46U A69G A70G | -0.029
U2G G6U C27U C66U A69G A70G | -0.375
U2G C66U A70U C71U | -0.543
U2G G6A C66A A69G A70G C71U | -0.213
G1A U2G G6A C27U A43C C46U C66U A70U | -0.226
U2C G6U A43C C46U C71U | -0.125
G1A U2C G6A C27U A43C C46U C66U A70G C71U | -0.0245
G1A G6U A43C C46U C66U A70G | -0.261
U2C C27U A43C C66A A70U | -0.145
G1A U2G C27U C46U A69G A70U | -0.207
G1A U2G G6A C66U C71U | -0.146
G6U C66U A70U C71U | -0.315
G1A G6U C46U C71U | -0.183
G6A C66U C71U | -0.0335
U2G C27U C46U C66A | -0.0734
G1A U2G G6A A43C C46U A70G C71U | -0.202

Variant | yeast fitness (ln)
G1A G6A C27U A43C C46U | -0.233
G1A U2G G6A C66A A70U | -0.0697
G1A U2G G6A C27U C46U C66U A69G A70U | -0.219
U2G C27U C66A A70G C71U | -0.201
C27U A70U | -0.042
G1A G6A A43C C66U A70U C71U | -0.405
U2C G6U C27U A70U C71U | -0.136
C46U C66U C71U | -0.0591
A43C C46U C66A A70G | 0.00409
G1A U2C G6A C46U C66U A69G A70G C71U | -0.0172
G1A U2G G6A C27U A43C C46U A69G A70U C71U | -0.443
G1A U2G C27U A43C C46U C66A C71U | -0.254
G1A U2C G6U A43C C46U C66A A70U | -0.177
G1A U2C C27U C46U C66U C71U | -0.124
U2C C27U C66U A69G A70U | -0.188
G1A U2G G6A A43C C46U | -0.111
G6A A43C C66A A69G A70G C71U | -0.261
U2G G6A C27U A43C C71U | -0.197
G6U A43C A70U | -0.164
G1A U2C G6U A43C C46U A70G C71U | -0.359
G6A C27U C46U C66A A70G C71U | -0.252
U2C G6U C66U A69G A70G C71U | -0.346
G1A A43C C46U C66U A69G A70U | -0.259
